# The list is not random: actives were taken first. Their share in the collection is about 1.7%.
# Rce1 inh: inhibitors of yeast Ras-converting enzyme. AID 2563. yeast membranes, quenched prenylated peptide cleavage fluorescence. Q03530. calls only. 290,000 tested, 0.27% active;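 active = fall in fluorescence gain of 50% or more versus controls, with final raw signal at or below 3038400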;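 note: plate controls were neutral control wells for no effect and wells lacking membranes for full effect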
# Target sequence (Q03530 whole entry, looked up): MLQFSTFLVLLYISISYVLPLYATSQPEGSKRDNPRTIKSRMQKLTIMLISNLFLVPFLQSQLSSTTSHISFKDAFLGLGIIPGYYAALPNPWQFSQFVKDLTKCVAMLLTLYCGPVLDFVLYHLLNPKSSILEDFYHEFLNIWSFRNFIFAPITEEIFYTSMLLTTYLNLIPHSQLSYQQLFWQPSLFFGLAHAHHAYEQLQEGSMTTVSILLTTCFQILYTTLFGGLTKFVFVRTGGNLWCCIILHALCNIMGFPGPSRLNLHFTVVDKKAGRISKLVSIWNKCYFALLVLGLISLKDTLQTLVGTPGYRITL
# CAL PDZ FP-1: blocks peptide binding to the human CAL PDZ domain; Q9HD26; purified CAL PDZ, TMR-peptide fluorescence polarization, 1 h; inhibition, % at 24.9 µM; 300,000 tested, 0.92% active;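 active = mean inhibition of at least 30% with at least half of replicates also reaching 30%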;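 note: 0% = DMSO neutral control and 100% = excess unlabeled competitor peptide PRC23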
# CAL PDZ FP-2: inhibitors of human CAL PDZ peptide binding; purified CAL PDZ, TMR-peptide fluorescence polarization, 1 h; AID 504414; inhibition, % at 20 µM; 330,000 tested, 0.02% active;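 active = highest replicate inhibition of at least 40%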;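 note: plate controls were DMSO neutral control wells for no effect and unlabeled competitor peptide control wells for full effect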
#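 Test system: tagged CAL PDZ domain / Buffer or medium: sodium phosphate/NaCl buffer pH 7.4 with TCEP, IgG, Thesit / Reagent: TMR-labelled reporter peptide T*-PRC34 bound in PDZ groove / Compound dosing: single point, 20 µM / Schedule: 1 h incubation at room temperature before polarization reading / Technique: fluorescence polarization (mP) / Benchmarks: unlabelled peptide, DMSO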
# AI-2 QS modul: modulates the Vibrio harveyi AI-2 quorum sensing system | Vibrio harveyi JMH597 AI-2 luminescence/OD600 ratio, 9 h; stronger effect = lower value; strain lacks LuxN and CqsS sensors; 0 = neutral-control median | activity change, % at 7.5 µM | 300,000 tested, 0.4% active | AID 2094; in the data active = activity change below about -75%, passing the limit was not always enough;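 note: luminescence divided by OD600 gain over 9 h not by final OD600 alone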
# ARNT-TACC3 inh: disruptors of human ARNT/TACC3 interaction; inhibition, % at 9.99 µM; AlphaScreen His-ARNT PAS-B/GST-TACC3 binding, luminescence; TACC3 fragment carries E629A point mutation; Q9Y6A5; AID 623870; 390,000 tested, 0.66% active;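 active = mean inhibition of replicates at least 50% and at least half of replicates each reaching 50%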;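 note: 0% = complete ARNT plus TACC3 wells and 100% = ARNT alone without TACC3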
# Active calls of the source: *; i = inactive; . = no result shown; + = active, no number.
SMILES,Rce1 inh,CAL PDZ FP-1,CAL PDZ FP-2,AI-2 QS modul,ARNT-TACC3 inh
CC1CCCCN1C(=S)NCc1ccco1 (centres undefined),i,2.1,0.1,5.7,-3.6
COc1cccc(CN(C)C(=O)COc2ccc(C(=O)c3ccc(Cl)cc3)cc2)c1OC,i,-4.1,-1.8,-3.0,0.6
O=C(c1ccc(COc2ccccc2)o1)N1CCN(S(=O)(=O)c2ccccc2Cl)CC1,.,.,-0.9,.,6.6
Cc1ccc(S(=O)(=O)c2nc(Nc3ccccc3C#N)sc2Cl)cc1,i,0.4,-1.3,7.6,1.1
CCC1CCCCN1CCCNC(=O)Cn1ncc2c([nH]c3ccc(C)cc32)c1=O (centres undefined),i,-2.6,3.5,5.6,.
O=C(COc1ncnc2ccccc12)Nc1cccc(S(=O)(=O)N2CCOCC2)c1,i,-2.6,-1.9,-25.4,.
Cc1cc(C)n(C(=O)CNC(=O)c2cccc(Br)c2)n1,i,.,-1.0,27.1,-10.5
COc1ccc(NC(=O)CC(CC(=O)O)c2cc(OC)c(OC)c(OC)c2)cc1 (centres undefined),i,59.4*,0.1,18.3,-8.3
CC(/C=N/NC(=O)c1ccccc1F)c1ccccc1 (centres undefined),i,-2.7,-1.3,8.9,24.3
Cc1cccc(S(=O)(=O)N2C[C@H]3[C@@H](c4ccccc42)[C@H](CO)N3Cc2ccccn2)c1,.,.,.,.,19.8*
COC(=O)c1ccc(-c2ccc(CNCC(O)c3ccccc3)o2)cc1 (centres undefined),+,-2.1,-2.6,26.8,-23.1
CN1CCCc2cc(C=O)ccc21,i,-2.7,-0.8,-4.5,-1.7
O=C(OCc1ccc(Br)cc1)c1cccc(S(=O)(=O)N2CCCC2)c1,i,-5.6,-0.8,32.1,.
Cc1ccc(C)c(-c2cc(C(=O)Nc3cccnc3)c3ccccc3n2)c1,i,-4.1,-2.6,11.3,11.5
O=C(O)CCc1ccc(-c2cccs2)n1Cc1ccco1,+,4.4,-1.2,46.4,1.1
O=C(CC1SC(N2CCCCC2)=NC1=O)Nc1ccc(C(=O)O)cc1 (centres undefined),.,-0.6,0.7,.,-1.6
COC(=O)c1cc(O)c(O)c(O)c1,i,-0.6,-0.9,1.9,-0.9
Cc1nc(C)c(C(=O)C2=C(O)C(=O)N(CCN3CCOCC3)C2c2ccco2)s1 (centres undefined),i,-1.3,-0.7,12.0,49.5*
O=C(c1cccs1)N1CCN(S(=O)(=O)c2cccs2)CC1,i,6.3,-1.6,21.1,-2.1
COc1ccc(NC(=O)Nc2ccc3c(c2)C(=O)N([C@H](C)CO)C[C@@H](C)[C@H](CN(C)C(=O)Cc2ccccc2)OCCCC[C@@H](C)O3)cc1,.,.,.,.,-13.1
COc1ccc(CN2CCN(S(=O)(=O)c3ccc(C)cc3)CC2)cc1Br,i,-2.4,-0.7,50.7,2.1
Cc1ccn2c(Nc3ccc4c(c3)OCO4)c(-c3ccccn3)nc2c1,i,0.3,-0.8,20.4,66.2*
COc1ccc(NC(=O)COc2ccc(S(=O)(=O)N3CCOCC3)cc2C)cc1OC,i,-0.9,-2.3,14.6,-3.6
CCOCc1cc(C)[nH]c(=O)c1C#N,+,2.0,-0.9,16.2,-6.0
Cc1ccc(C(=O)Nc2cccc(C(=O)N3CCOCC3)c2)cc1Cl,i,62.6*,-1.6,11.2,-12.8
SMILES,Rce1 inh,CAL PDZ FP-1,CAL PDZ FP-2,AI-2 QS modul,ARNT-TACC3 inh
C[C@H](CO)N1C[C@H](C)[C@H](CN(C)C(=O)C2CCCCC2)OCCCC[C@H](C)Oc2ccc(NC(=O)Nc3ccc(F)cc3)cc2C1=O,.,.,.,.,-6.6
Nc1ncnc(Sc2ccc(Cl)cc2)c1[N+](=O)[O-],i,1.2,-0.2,-15.0,48.7*
O=c1c2cc(Br)ccc2nc(-c2ccc([N+](=O)[O-])cc2)n1O,.,4.4,-0.3,-167.5*,6.5
O=C1CSC(=S)N1N=Cc1c(O)ccc2ccccc12,.,1.9,-0.5,.,68.2*
Cn1c2c(c(=O)n3ncnc13)CCCC2,i,48.0*,0.0,19.4,-5.0
Cc1sc2ncnc(N/N=C/c3cccc(O)c3)c2c1C,i,1.0,0.5,15.1,10.3
Cc1ccc(NC(=O)CCNS(=O)(=O)c2ccccc2)cc1S(=O)(=O)N1CCOCC1,i,-2.0,-0.6,13.3,19.5
CCOc1ccccc1Nc1nc(N)nc(CSc2nncn2C)n1,i,1.1,-0.5,23.7,5.9
CC(=O)NCCNC(=O)c1oc2ccccc2c1CSc1ncn[nH]1,i,71.9*,-0.8,0.2,0.7
O=C(CNC(=O)c1ccccc1)N=Nc1c(O)[nH]c2ccc(Br)cc12,i,14.2,-2.0,3.3,.
Cc1c(C(=O)N2CCCCC2)c(S(=O)(=O)NCc2ccccc2Cl)c(C)n1C,i,37.8*,-1.8,7.7,-0.7
C[C@H](CO)N1C[C@H](C)[C@@H](CN(C)C(=O)c2cccc(F)c2)Oc2cc(-c3cccnc3)ccc2S1(=O)=O,.,.,.,.,1.1
O=C(CN1CCN(c2ccccc2O)CC1)Nc1ccccc1C(=O)NCCc1ccccc1,.,0.3,-0.8,.,.
O=C(Nc1ccn(Cc2ccc(Cl)cc2)n1)c1ccccc1,i,-0.8,0.6,-87.4*,-2.3
CCN(C(=O)c1cc2c(=O)n3ccccc3nc2n1CCCOC)C1CCCCC1,i,5.6,-1.2,19.6,-27.2
CCOC(=O)c1csc(Nc2nc3ccc(F)cc3s2)n1,i,39.3*,0.1,1.5,-12.0
N#CCCN(C(=O)COC(=O)COc1ccccc1Cc1ccccc1)c1ccccc1,.,44.5*,0.0,.,-3.4
Cc1ccc(C)c(N2CCN(S(=O)(=O)c3ccc(-c4ccc(=O)[nH]n4)o3)CC2)c1,i,44.1*,-0.6,1.5,-4.7
CN(C)c1ccc(O)c2c1CC1CC3[C@@H](N(C)C)C(=O)C(C(N)=O)C(=O)[C@]3(O)C(=O)C1C2=O (some centres undefined),.,1.7,0.8,.,59.7*
Cc1nnc2sc(SCC(=O)Nc3ccc(Cl)cc3)nn2c1=O,i,37.5*,14.7,17.4,42.6*
CCOc1ccc2nc(SCC(=O)c3ccc(O)cc3O)sc2c1,i,36.1*,.,17.7,-7.0
CCc1ccc(C(=O)NNC(=O)c2c(CC)noc2C)cc1,i,60.1*,0.4,636.9,-14.1
CCOC(=O)C1=NNC(C(=O)c2ccccc2)C1c1ccc(Cl)cc1 (centres undefined),i,.,-0.8,24.6,-2.8
COc1ccc(C(=O)NC(=S)N2CCNC(=O)C2)cc1Br,i,-1.5,-1.6,39.9,-1.4
Nn1cnnc1N/N=C/c1cc(Br)cc(Br)c1O,i,1.2,-0.9,34.9,48.9*
Cc1ccsc1/C=N/NC(=O)c1nnn(-c2nonc2N)c1-c1ccccc1,i,-2.7,-0.6,18.7,-0.9
COCc1cc(C)c(C#N)c(=S)[nH]1,i,.,0.8,15.2,-3.3
